Source: ChEMBL document CHEMBL1177821, “Structure-activity relationships and hepatic safety risks of thiazole agonists of the thrombopoietin receptor” (Bioorg Med Chem Lett, 2010)
One block for each compound: values may come before it. Calls of active or inactive are those of the source. The rule behind the calls is not given here.

Assays:
Thrombopoietin receptor = target: T1, Thrombopoietin receptor (Homo sapiens, UniProt P40238); assay: Agonist activity at human TPO receptor expressed in murine BaF3 cells
T1 sequence (P40238 whole entry): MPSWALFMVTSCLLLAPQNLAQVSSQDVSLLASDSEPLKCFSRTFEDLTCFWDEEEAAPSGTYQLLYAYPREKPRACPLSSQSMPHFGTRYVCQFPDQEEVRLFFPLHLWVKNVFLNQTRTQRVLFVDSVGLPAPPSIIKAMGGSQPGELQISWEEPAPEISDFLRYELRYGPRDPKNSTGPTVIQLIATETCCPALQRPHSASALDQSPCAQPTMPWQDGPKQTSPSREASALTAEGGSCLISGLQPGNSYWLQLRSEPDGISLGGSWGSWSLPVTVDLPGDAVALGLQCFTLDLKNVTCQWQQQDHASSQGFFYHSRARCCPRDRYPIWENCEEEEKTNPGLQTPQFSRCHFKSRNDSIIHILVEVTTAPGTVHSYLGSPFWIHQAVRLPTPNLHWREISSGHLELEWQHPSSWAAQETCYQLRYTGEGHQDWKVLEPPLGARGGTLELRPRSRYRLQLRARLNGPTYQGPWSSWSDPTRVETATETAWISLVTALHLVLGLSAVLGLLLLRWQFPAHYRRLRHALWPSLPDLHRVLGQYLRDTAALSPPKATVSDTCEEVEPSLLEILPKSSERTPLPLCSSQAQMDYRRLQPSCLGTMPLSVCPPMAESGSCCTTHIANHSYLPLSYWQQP

Rattus norvegicus [1] = assay: Toxicity in rat assessed as elevation of ALT level at 50 mg/kg, po; type: organism-based; design: dose 50 mg/kg, route oral; conditions: in vivo
Summary of the method: (§1)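 Single oral doses of 50, 250 or 500 mg/kg given to rats, each study with its own control group. Mean serum AST and ALT (IU/L) measured. Histopathology of liver also examined.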

[2] = AUC (0 to 24 hrs) in rat at 500 mg/kg, po; type: ADME, organism-based; design: time < 24 hr, dose 500 mg/kg, route oral; conditions: plasma
Summary of the method: (§2)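 Rats given single oral doses of 50, 250 or 500 mg/kg, with a separate vehicle control group in each study. Mean Cmax (µg/mL) and mean AUC0–24 (µg h/mL) taken as total (bound plus unbound) plasma concentrations.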

[3] = AUC (0 to 24 hrs) in rat at 50 mg/kg, po; type: ADME, organism-based; design: time < 24 hr, dose 50 mg/kg, route oral; conditions: plasma
Summary of the method: as §2

Rattus norvegicus [4] = assay: Toxicity in rat assessed as histopathological changes at 10 to 150 mg/kg, po after 4 days; type: organism-based; design: dose 10-150 mg/kg, route oral; conditions: in vivo, 96 h
Summary of the method: (§3)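 Rats dosed orally once daily for four days at 10, 50 or 150 mg/kg, four animals per dose. Clinical pathology including ALT and bilirubin checked on days 1 and 5. Histopathology examined.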

[5] = Cmax in rat at 50 mg/kg, po; type: ADME, organism-based; design: dose 50 mg/kg, route oral; conditions: in vivo
Summary of the method: as §2

Rattus norvegicus [6] = assay: Toxicity in rat assessed as elevation of ALT level at 250 mg/kg, po; type: organism-based; design: dose 250 mg/kg, route oral; conditions: in vivo
Summary of the method: as §1

Mus musculus [7] = species on record: Mus musculus; assay: Increase of platelets level in human TPO receptor transgenic mouse measured after 6 days; type: functional, organism-based
Summary of the method: (§4)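 Human TPO receptor transgenic mice (knock-out/human knock-in of receptor exons 8–10, spanning the transmembrane domain) and wild-type mice given compound on days 0 and 1. Platelets counted on day 6.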

[8] = Cmax in rat at 250 mg/kg, po; type: ADME, organism-based; design: dose 250 mg/kg, route oral; conditions: in vivo
Summary of the method: as §2

Rattus norvegicus [9] = assay: Toxicity in rat assessed as elevation of AST level at 250 mg/kg, po; type: organism-based; design: dose 250 mg/kg, route oral; conditions: in vivo
Summary of the method: as §1

Rattus norvegicus [10] = assay: Toxicity in rat assessed as elevation of AST level at 50 mg/kg, po; type: organism-based; design: dose 50 mg/kg, route oral; conditions: in vivo
Summary of the method: as §1

Mus musculus [11] = species on record: Mus musculus; assay: Increase of platelets level in mouse measured after 6 days; type: functional, organism-based
Summary of the method: as §4

Rattus norvegicus [12] = assay: Toxicity in rat assessed as change in clinical pathology at 10 to 150 mg/kg, po after 4 days; type: organism-based; design: dose 10-150 mg/kg, route oral; conditions: in vivo, 96 h
Summary of the method: as §3

[13] = AUC (0 to 24 hrs) in rat at 250 mg/kg, po; type: ADME, organism-based; design: time < 24 hr, dose 250 mg/kg, route oral; conditions: plasma
Summary of the method: as §2

Rattus norvegicus [14] = assay: Toxicity in rat assessed as elevation of ALT level at 500 mg/kg, po; type: organism-based; design: dose 500 mg/kg, route oral; conditions: in vivo
Summary of the method: as §1

Rattus norvegicus [15] = assay: Toxicity in rat assessed as elevation of AST level at 500 mg/kg, po; type: organism-based; design: dose 500 mg/kg, route oral; conditions: in vivo
Summary of the method: as §1

[16] = Cmax in rat at 500 mg/kg, po; type: ADME, organism-based; design: dose 500 mg/kg, route oral; conditions: in vivo
Summary of the method: as §2

Compound: CCc1sc(NC(=O)c2cnc(N3CCC(C(=O)O)CC3)c(Cl)c2)nc1-c1ccc(F)c(C(F)(F)F)c1
EC50 (Thrombopoietin receptor): 160 nM

Compound: CCCCc1cc(-c2nc(NC(=O)c3cnc(N4CCC(C(=O)O)CC4)c(Cl)c3)sc2F)ccc1F
EC50 (Thrombopoietin receptor): 220 nM

Compound: O=C(Nc1nc(-c2ccc(F)c(C(F)(F)F)c2)ns1)c1cnc(N2CCC(C(=O)O)CC2)c(Cl)c1
EC50 (Thrombopoietin receptor): 574 nM

Compound: O=C(Nc1nc(-c2cccc(C(F)(F)F)c2F)cs1)c1cnc(N2CCC(C(=O)O)CC2)c(Cl)c1
Activity (Rattus norvegicus [1]): 442 IU/L
AUC(0-t) at 24 h [2]: 1490 µg·h/mL
AUC(0-t) at 24 h [3]: 84 µg·h/mL
Activity (Rattus norvegicus [4]): Non-toxic
Cmax [5]: 20000 ng/mL
Activity (Rattus norvegicus [6]): 450 IU/L
EC50 (Mus musculus [7]): 27 µg·h/mL
Cmax [8]: 48000 ng/mL
Activity (Rattus norvegicus [9]): 2952 IU/L
Activity (Rattus norvegicus [10]): 1937 IU/L
Activity (Mus musculus [11]): inactive
Activity (Rattus norvegicus [12]): Non-toxic
AUC(0-t) at 24 h [13]: 832 µg·h/mL
Activity (Rattus norvegicus [14]): 579 IU/L
Activity (Rattus norvegicus [15]): 3495 IU/L
Cmax [16]: 84000 ng/mL

Compound: O=C(Nc1ccn(-c2cccc(C(F)(F)F)c2F)n1)c1cnc(N2CCC(C(=O)O)CC2)c(Cl)c1
EC50 (Thrombopoietin receptor): > 811 nM

Compound: O=C(Nc1nc(-c2ccc(F)c(C(F)(F)F)c2)cs1)c1cnc(N2CCC(C(=O)O)CC2)c(Cl)c1
EC50 (Thrombopoietin receptor): 100 nM

Compound: O=C(Nc1nc(-c2ccc(Cl)c(Cl)c2)c(F)s1)c1cnc(N2CCC(C(=O)O)CC2)c(Cl)c1
EC50 (Thrombopoietin receptor): > 1000 nM

Compound: CC(C)Cc1cc(-c2nc(NC(=O)c3cnc(N4CCC(C(=O)O)CC4)c(Cl)c3)sc2F)ccc1F
EC50 (Thrombopoietin receptor): 58 nM

Compound: CCCc1sc(NC(=O)c2cnc(N3CCC(C(=O)O)CC3)c(Cl)c2)nc1-c1ccc(F)c(C(F)(F)F)c1
EC50 (Thrombopoietin receptor): 130 nM

The next lines start with results.

EC50 (Thrombopoietin receptor): > 970 nM
Compound: CCOCc1cc(-c2nc(NC(=O)c3cnc(N4CCC(C(=O)O)CC4)c(Cl)c3)sc2F)ccc1F

EC50 (Thrombopoietin receptor): 950 nM
Compound: O=C(Nc1nc(-c2ccc(F)c(OCC(F)(F)F)c2)c(F)s1)c1cnc(N2CCC(C(=O)O)CC2)c(Cl)c1

EC50 (Mus musculus [7]): 7 µg·h/mL
EC50 (Thrombopoietin receptor): 89 nM
Compound: O=C(Nc1nc(-c2ccc(F)c(C(F)(F)F)c2)c(F)s1)c1cnc(N2CCC(C(=O)O)CC2)c(Cl)c1
Activity (Rattus norvegicus [4]): Non-toxic
Activity (Mus musculus [11]): inactive
Activity (Rattus norvegicus [12]): Non-toxic

EC50 (Thrombopoietin receptor): 66 nM
Compound: Cc1sc(NC(=O)c2cnc(N3CCC(C(=O)O)CC3)c(Cl)c2)nc1-c1ccc(F)c(C(F)(F)F)c1

EC50 (Thrombopoietin receptor): > 898 nM
Compound: N#Cc1sc(NC(=O)c2cnc(N3CCC(C(=O)O)CC3)c(Cl)c2)nc1-c1ccc(F)c(C(F)(F)F)c1

EC50 (Thrombopoietin receptor): 620 nM
Compound: O=C(Nc1nc(-c2ccc(F)c(OC(F)(F)F)c2)c(F)s1)c1cnc(N2CCC(C(=O)O)CC2)c(Cl)c1

EC50 (Thrombopoietin receptor): 670 nM
Compound: O=C(Nc1nc(-c2ccc(F)c(Br)c2)c(F)s1)c1cnc(N2CCC(C(=O)O)CC2)c(Cl)c1

EC50 (Thrombopoietin receptor): 480 nM
Compound: O=C(Nc1nc(-c2ccc(F)c(Cl)c2)c(F)s1)c1cnc(N2CCC(C(=O)O)CC2)c(Cl)c1

EC50 (Thrombopoietin receptor): 702 nM
Compound: O=C(Nc1nc(-c2cccc(C(F)(F)F)c2F)c(F)s1)c1cnc(N2CCC(C(=O)O)CC2)c(Cl)c1

EC50 (Thrombopoietin receptor): 86 nM
Compound: O=C(Nc1nc(-c2ccc(F)c(C(F)(F)F)c2)c(Cl)s1)c1cnc(N2CCC(C(=O)O)CC2)c(Cl)c1
